The record followed here is ChEMBL document CHEMBL1152729, “Ceramides: branched alkyl chains in the sphingolipid siblings of diacylglycerol improve biological potency” (Bioorg Med Chem, 2009).

Assay [1] has as its system SUP-T1. As to the kind of experiment: Cytotoxicity against human SupT1 cells after 24 hrs by CellTiter-Blue assay. It is filed as functional, cell-based. Put shortly:
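SupT1 cells cultured in RPMI with 10% FBS and penicillin-streptomycin, then incubated 24 h with serially diluted compound from 50 mM DMSO stocks. CellTiter-Blue resazurin reduction was read at 560/590 nm and normalized to the no-drug control as percent viability. IC50s came from the fitted dose-response curve of each experiment and were averaged over three experiments ± SD.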
Background: Resazurin is reduced to fluorescent resorufin, in cell work by metabolically active cells.

Assay [2] concerns SUP-T1. The experiment in a line: Induction of apoptosis in human SupT1 cells at 25 uM after 24 hrs using DiOC6 staining by FACS. The assay is classed as functional. The method, boiled down: (§1)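 SupT1 cells exposed to varying compound concentrations for 24 h, then collected and PBS-washed. Mitochondrial depolarization was detected by 10 μM DiOC6 staining and flow cytometry. Cells with reduced DiOC6 staining were gated as apoptotic.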

The subject of the next assay is MCF7. As to the kind of experiment: Cytotoxicity against human MCF7 cells after 24 hrs by CellTiter-Blue assay. The assay is classed as functional, cell-based. The note with it: MCF7, 24 h. Put shortly:
(§2)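 MCF-7 or MDA-MB231 cells kept in DMEM with 10% FBS and penicillin-streptomycin. The cells were exposed for 24 h to serial dilutions of compound, diluted in medium at 37 °C from 50 mM DMSO stocks. Viability was read by resazurin-to-resorufin fluorescence at 560/590 nm ex/em and normalized to the no-drug control. Dose-response fits gave IC50s, averaged over three experiments ± SD.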

Another assay concerns MDA-MB-231. The experiment in a line: Cytotoxicity against human MDA-MB-231 cells after 24 hrs by CellTiter-Blue assay. The note with it: MDA-MB-231, 24 h. The assay is classed as functional, cell-based. Put shortly: as §2
Assay [3] relates to SUP-T1. The experiment in a line: Induction of early apoptosis in human SupT1 cells after 24 hrs using annexin V-FITC staining by FACS. It is filed as functional, cell-based. The method, boiled down: (§3)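 SupT1 cells treated for 24 h at different compound concentrations, then harvested and washed in PBS. Phosphatidylserine exposure was detected by Annexin V-FITC staining and flow cytometry. Brightly stained cells were counted as apoptotic.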
On the technique in general: Flow cytometry measures light scatter and fluorescence of single cells or particles in a stream.

The test system of a further assay is SK-BR-3. As to the kind of experiment: Cytotoxicity against human SKBR3 cells after 24 hrs by CellTiter-Blue assay. It is filed as functional, cell-based. Particulars: SK-BR-3, 24 h. The method, boiled down:
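SKBR3 breast cancer cells grown in DMEM with 10% FBS and penicillin-streptomycin. The cells were treated for 24 h with serial compound dilutions made in 37 °C medium from 50 mM DMSO stocks. Resorufin fluorescence (560/590 nm ex/em) was expressed as percent of the untreated control. Curve fitting gave IC50s, with the mean of three repeats ± SD.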

The subject of the next assay is NHDF. The experiment in a line: Cytotoxicity against NHDF after 24 hrs by CellTiter-Blue assay. It is filed as cell-based. Particulars: Homo sapiens. Put shortly: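 Normal human dermal fibroblasts grown in fibroblast medium and treated for 24 h with serial compound dilutions. Viability was measured by resorufin fluorescence (560/590 nm ex/em) as percent of the no-drug control. IC50 was taken from the dose-response fit as a single determination.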

The test system of assay [4] is SUP-T1. As to the kind of experiment: Induction of early apoptosis in human SupT1 cells at 25 uM after 24 hrs using annexin V-FITC staining by FACS. The assay is classed as functional. The method, boiled down:
as §3

Assay [5] relates to SUP-T1. The experiment in a line: Induction of apoptosis in human SupT1 cells after 24 hrs using DiOC6 staining by FACS. The assay is classed as functional, cell-based. The method, boiled down:
as §1

For assay [6], the system named is SUP-T1. The experiment in a line: Induction of early apoptosis in human SupT1 cells at 50 uM after 24 hrs using annexin V-FITC staining by FACS. It is filed as functional. The method, boiled down: as §3
Assay [7] concerns SUP-T1. As to the kind of experiment: Induction of apoptosis in human SupT1 cells at 50 uM after 24 hrs using DiOC6 staining by FACS. It is filed as functional. Put shortly:
as §1

The compound `CCCCCCCCCCCCC/C=C/[C@@H](O)[C@H](CO)NC(=O)CCCCC` returned an IC50 in the assay on SUP-T1 [1] (Homo sapiens, SUP-T1, 24 h) of 48 µM.

For the compound `CCCCCC(=O)N[C@@H](CO)[C@H](O)/C=C/CC(CC(C)C)CC(C)C`, the IC50 with SUP-T1 [1] (Homo sapiens, SUP-T1, 24 h) turned out to be 52.9 µM.

For the compound `CCCCCCCCCCC(=O)N[C@@H](CO)[C@H](O)/C=C/CC(CC(C)C)CC(C)C`, the Activity with SUP-T1 [2] was 75.15%; in the assay with SUP-T1 [3], “Dose-dependent effect”; with SUP-T1 [4] it was 66.16%; in the assay on SUP-T1 [5], “Dose-dependent effect”. For the same compound, the IC50 with MCF7 was determined as 16.3 µM; in the assay with SUP-T1 [1] (Homo sapiens, SUP-T1, 24 h) it was 15.5 µM; in the assay on MDA-MB-231, 22.4 µM; in the assay on SK-BR-3 it was 10.2 µM; with NHDF, 45.4 µM.

`CCCCCCCCCCCC[C@@H](O)[C@H](CO)NC(=O)CC(CC(C)C)CC(C)C`: in the assay on SUP-T1 [1] (Homo sapiens, SUP-T1, 24 h), half-maximal inhibition (IC50) required 76.3 µM.

Consider `CCCCCCCCCC/C=C/[C@@H](O)[C@H](CO)NC(=O)CC(CC(C)C)CC(C)C`, for which, in the assay on SUP-T1 [1] (Homo sapiens, SUP-T1, 24 h), half-maximal inhibition (IC50) was put at 29.1 µM.

Take `CCCCCCCCCCCCC/C=C/[C@@H](O)[C@H](CO)NC(C)=O` (stereo in doubt; 1): the Activity in the assay with SUP-T1 [6] is 42.33%; in the assay on SUP-T1 [3] it was “Dose-dependent effect”; in the assay on SUP-T1 [7] it was 56.14%; in the assay with SUP-T1 [5], “Dose-dependent effect”. Moreover, the IC50 with MCF7 was 45.4 µM; with SUP-T1 [1] (sup-t1), 41.4 µM; with MDA-MB-231 it was 35.4 µM; in the assay on SK-BR-3, 49.2 µM; in the assay with NHDF, 66.5 µM.

What is called IC50 is the midpoint of a concentration-inhibition curve. Higher therefore signals weaker potency.
